According to PMC11034909 (Advanced therapeutics, 2023):

Assays:
[1] = Body weight of CT26 tumor-bearing mice; format: in vivo, mouse; conditions: doxorubicin 5 mg/kg i.v. days 6, 9, 12, alone or in the combination group
In short: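 Eight-week-old male and female Balb/c mice received 1×10⁶ CT26 cells s.c. in the right flank. At 50–100 mm³, tumours were randomised into groups of 10 (half female). Doxorubicin 5 mg/kg i.v. was given on days 6, 9 and 12 post-implant, alone or combined with test peptide 5 mg/kg daily. Saline served as negative control. Body weight was recorded daily throughout treatment.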

[2] = tested on: triple negative breast cancer; conditions: cited from earlier work
[3] = doxorubicin; cited from earlier work
[4] = tested on: tumor immunogenic cell death (ICD); conditions: cited from earlier work

In the case of COc1cccc2c1C(=O)c1c(O)c3c(c(O)c1C2=O)C[C@@](O)(C(=O)CO)C[C@@H]3O[C@H]1C[C@H](N)[C@H](O)[C@H](C)O1 [doxorubicin], the “Systemic toxicity (weight loss)” value [1] is listed as “slight systemic toxicity”, the “Effect on CD47 expression” value [2] is listed as “induced CD47 expression in triple negative breast cancer” and the Maximum tolerated dose [3] is listed as 5 mg/kg. For the same compound, the “Induction of tumor immunogenic cell death” value [4] was “induce tumor immunogenic cell death (ICD)”.
